# From the RNAGym collection of RNA variant scans (doi:10.1126/science.aae0568)
# Fewer inactive variants are shown than the library holds.
# B1: tRNA (parent)
# chain: GUUCCGUUGGCGUAAUGGUAACGCGUCUCCCUCCUAAGGAGAAGACUGCGGGUUCGAGUCCCGUACGGAACG
# Variants of: B1
# Assay: yeast fitness relative to wild type (ratio to wild type); higher = fitter; tRNA-Arg(CCU), competitive growth, 37 C, YPD
# How it was run: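 Variants of the tRNA-Arg(CCU) gene were chemically synthesised with a 3% per-site mutation rate across 69 sites and placed at the native genomic locus in Saccharomyces cerevisiae. Six parallel replicates of the pooled strains were competed in YPD at 37°C for 24 hours, and gene amplicons from the start and end populations were read by 100-nucleotide paired-end sequencing. Darwinian fitness relative to wild type was derived from changes in genotype frequencies. Genotypes required ≥ 100 starting reads, and estimates < 0.5 were set to 0.5.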
row,Variant,yeast fitness
1,GUUCCGUUGGCGUAAUAGUAACGCGUCUCCCUCCUAAGCAGAAGACUGCGGGUUCCAGUCCCGUACGGAACG,≤ 0.5
2,GUUCCGUUGGCGUAAUAGUAACGCGUCUCCGUCCUAAGGAGAAGACUGGGGGUUCGAGUCCCGUACGGAACG,≤ 0.5
3,GUUCCGUUGGCGUAAUAAUAACGCGUCUCCCUCCUAAGGAGAAGACUGCGGGUUCGAGUCCCGUACGGAACG,0.65
4,GUUCCGUUGGCGUAAUACUAACGCGUCUCCCUCCUAAGGAGAAGACUGCGGGUUCGAGUCCCGUACGGAACG,0.63
5,GUUCCGUUGGCGUAAUAGUAACGCGUCUCGCUCCUAAGGAGAAGACUGCGGGUUCGAGUCCCGUACGGAACG,0.604
6,GUUCCGUUGGCGUAAUAGUAACGCGUCUCCCUCCUAAGGAGAAGACUGCGGGUUCGAGUCCCGUAAGGAACG,0.647
7,GUUCCGUUGGCGUAAUAGUAACGCGUCUCGCUCCUAAGGAGAAGAUUGCGGGUUCGAGUCCCCUAUGGAACG,≤ 0.5
8,GUUCCGUUGGCGUAAUAGUAAUGCGUCUCCCUCCUAAGGAGAAGACUGCGGGUUCGAGACCCGUACGGAACG,≤ 0.5
9,GUUCCGUUGGCGUAAUAGUAACCCGUCUCCCUGCUAAGGAGAAGAAUGCGGGUUCGAGUCCCGUAAGGAACG,≤ 0.5
10,GUUCCGUUGGCGUAAUAGUAACGCGUCUCCUUCCUAAGGAGCAGACUGCGGGUUCGAGUCCCGUACGGAACG,0.582
11,GUUCCGUUGGCGUAAUAGUAACGCGUCUCCCUCCUAAGGAGAAGACUGCGGGUUCGAGUCUCGUAUGGAACG,0.599
12,GUUCCGUUGGCGUAAUAGUAACGCGUCUCCGUCCUAAGGAGAAGACUACGGGUUCGAGUCCCGUACGGAACG,≤ 0.5
13,GUUCCGUUGGCGUAAUAGUAACGCGUCUCCCUCCUAAGGAGAAGACUGCGGGUUCGAGUCGCGUACGAAACG,≤ 0.5
14,GUUCCGUUGGCGUAAUAGUAACGCGUCUCUCUCCUAAGGAGAAGACUGCGGGUUCGCGUCCCGUACGGCACG,0.688
15,GUUCCGUUGGCGUAAUAGUAACGCAUCUCCCUCCUAAGGAGAAGACUGCGGGUUCGAGUCCCGUACGGAACG,0.886
16,GUUCCGUUGGCGUAAUAAUAACGCGUCUCCCUCCUAAGGAGCAGACUGCGGGUUUGAGUCCCGUACGGAACG,0.508
17,GUUCCGUUGGCGUAAUAGUAACGCGUCUCCCUCUUAAGGAGAAGAGUGCGGGUUCGAGUCCCGUUCGGAACG,≤ 0.5
18,GUUCCGUUGGCGUAAUAGUAACGCGUCUCGCUCCUAAGGAGAAGACUGCGGGUUCGAGUCGCGUACGGAACG,≤ 0.5
19,GUUCCGUUGGCGUAAUAGUAACGCGUCUCCUUCCUAAGGAGAAGACUGCGGGUUCGAGUCCCGUACGGAACG,0.74

row,Variant,yeast fitness
1,GUUCCGUUGGCGUAAUAGUAACGCGUCUCCCUCCUAAGGAAAAGACUGCGGGUUCGAGUCCCGUACGGAACG,0.665
2,GUUCCGUUGGCGUAAUAGUAACGCGUCUCCAACCUAAGGAGAAGACUGCGGGUUCGAGUCCCGUACGGAACG,0.62
3,GUUCCGUUGGCGUAAUAGUAACGCGUCUCCCUCCUAAGGAGAAGACUGCGGAUUCGAGUCCCGUACGGAACG,0.549
4,GUUCCGUUGGCGUAAUAGUAACGCGUCUCCCUCCUAAGGAGAAGACUGCGGGUUCGAGUCACAUACAGAACG,0.542
5,GUUCCGUUGGCGUAAUAGUAAUGCGUCCCCCUCCUAAGGAGAAGACUGCGGGUGCGCGUCCUGUACGGAACG,0.535
6,GUUCCGUUGGCGUAAUAGUAACGCGUCUCCCUCAUAAGGAGAAGACUGUGGUUUCGAGUCCCGUACGGAACG,≤ 0.5
7,GUUCCGUUGGCGUAAUAGUAACGGGUCUCCCUGCUAAGGAGAAGACUGCGGGUUCGAGUUCCGUACGGAACG,≤ 0.5
8,GUUCCGUUGGCGUAAUAGUAACGCGUCUCCCUCAUAAGGAGAAGACUGCGGGUUCGUGUCCCGUACGGAACG,≤ 0.5
9,GUUCCGUUGGCGUAAUAGUAACGCGUCUCCCUCCUAAGGAGAAGACUGCGGGUUCGAGUCCUGUACGGUACG,0.587
10,GUUCCGUUGGCGUAAUAGUAACGCGUCUGCCUCCUAAGGAGAAGACAGCGAGUUCGAGUCCCGUACGGAACG,≤ 0.5
11,GUUCCGUUGGCGUAAUAGUAACGCGUCUCCUUCCUAAGGAGAAGACUGCGGGUGCGAGUCCCGUACGGAACG,0.639
12,GUUCCGUUGGCGUAAUAGUAACGCGUCUCCCUCCUAAGGACAGGACUGCGGGUUCGACUCCCGUACGGAACG,≤ 0.5
13,GUUCCGUUGGCGUAAUAGUAACGCGUCUCCCUCCUAAGGAGAAGACUGCGGGUUCGAGUCCAGUACGGAACG,0.558
14,GUUCCGUUGGCGUAAUAGUAACGCGUCUCCCUCCUAAGGAGAAGACUGCGGGUUCGAGUCCUGUACGGAACG,0.736
15,GUUCCGUUGGCGUAAUAGUAACGCGUCUCCCUCCUAAGGAGAAGACUGCGGGUUCAAGUCCCGUAUGGAACG,0.678
16,GUUCCGUUGGCGUAAUAGUAACGCGUCUCCCUCCUAAGGAGAAGACUCCGGGUUCGAGUCCAGUACGGAACG,0.549
17,GUUCCGUUGGCGUAAUAGUAAUGCGUCUCCCACUUAGGGUGAAGACUGCGGGUUCGAGUCCAAUACGGAACG,0.512
18,GUUCCGUUGGCGUAAUAGUAACGAGUCUCCCUCCUAAGGAGAAGACUGUGGGUUCGAGUCCCGUACGGAACG,≤ 0.5
19,GUUCCGUUGGCGUAAUAGUAACGCGUCUUCCUCCGACCGAGAAGACUGCGGGUUCGAGUCCCGUCCGGAACG,≤ 0.5
